Results from different studies.
Protocols differ between the studies behind these lines.
Organism: Klebsiella pneumoniae
Observed: microbial growth

NC1CCc2c1[nH]c1ccc(Cl)c(Cl)c21 (stereo not drawn)  MIC (broth dilution; ATCC10031): 8 mg/L
CN(C)Cc1ccc2c(N(C)C)c3c(c(O)c2c1)C(=O)C1=C(O)[C@]2(O)C(=O)C(C(N)=O)=C(O)[C@@H](N(C)C)[C@@H]2C[C@@H]1C3  MIC (broth dilution; ATCC13883): 4 mg/L
CCCCCCC#Cc1cncc(-c2nnc(SCc3ccc(Cl)cc3)n2C)c1  MIC: ≥ 20 mg/L
Cc1c(CN(C)C(=O)/C=C/c2cnc3c(c2)CC(CCN)C(=O)N3)oc2ccccc12.Cl (stereo not drawn)  MIC (broth dilution; BAA2472): 16 mg/L
CCn1cc(C(=O)O)c(=O)c2ccc(C)nc21  MIC (broth dilution; ATCC700603): 80 µM
CC1(C)S[C@@H]2[C@H](NC(=O)COc3ccccc3)C(=O)N2[C@H]1C(=O)O  MIC (broth dilution; ATCC10031; 18 h): 4 mg/L
CC(C)Oc1c(NC(=O)c2ccc(NC(=O)[C@H](CC(N)=O)NC(=O)c3ccc(NC(=O)c4ccc(C#N)cn4)cc3)cc2)ccc(C(=O)Nc2ccc(C(=O)O)cc2)c1O  MIC (DSM30104): > 64 mg/L
CC1=NN(CNc2ccc(Cl)cc2)C(=O)C1=NNn1c(-c2ccccc2)nc2ccccc2c1=O  MIC (broth dilution; 24 h): 51.5 µM
C[C@@H]1O[C@@H]1P(=O)(O)O  MIC (broth dilution; ATCC700603): 80 µM
CN(C)[C@@H]1C(O)=C(C(N)=O)C(=O)[C@@]2(O)C(O)=C3C(=O)c4c(cc5ccc(CN(C)S(C)(=O)=O)cc5c4O)C[C@H]3C[C@@H]12  MIC (broth dilution; ATCC13883): 32 mg/L
O=C(N[C@H](CO)[C@H](O)c1ccc([N+](=O)[O-])cc1)C(Cl)Cl  MIC (broth dilution; ATCC700603): 80 µM
CN[C@H](CC(C)C)C(=O)N[C@H]1C(=O)N[C@@H](CC(N)=O)C(=O)N[C@H]2C(=O)N[C@H]3C(=O)N[C@H](C(=O)N[C@H](C(=O)O)c4cc(O)cc(O)c4-c4cc3ccc4O)[C@H](O)c3ccc(c(Cl)c3)Oc3cc2cc(c3O[C@@H]2O[C@H](CO)[C@@H](O)[C@H](O)[C@H]2O[C@H]2C[C@](C)(N)[C@H](O)[C@H](C)O2)Oc2ccc(cc2Cl)[C@H]1O  MIC (broth dilution; ATCC43816): > 128 µM
CC[C@H]1OC(=O)[C@H](C)[C@@H](O[C@H]2C[C@@](C)(OC)[C@@H](O)[C@H](C)O2)[C@H](C)[C@@H](O[C@@H]2O[C@H](C)C[C@H](N(C)C)[C@H]2O)[C@](C)(O)C[C@@H](C)C(=O)[C@H](C)[C@@H](O)[C@]1(C)O  MIC (broth dilution; ATCC700603): 160 µM
CCCCCCC#Cc1cncc(-c2nnc(SCc3ccc(Cl)c(F)c3)n2C)c1  MIC: ≥ 20 mg/L
NCC[C@H](O)C(=O)N[C@@H]1C[C@H](N)[C@@H](O[C@H]2O[C@H](CN)[C@@H](O)[C@H](O)[C@H]2O)[C@H](O)[C@H]1O[C@H]1O[C@H](CO)[C@@H](O)[C@H](N)[C@H]1O  MIC: 1 mg/L
O=C(O)c1cn(C2CC2)c2cc(N3CCNCC3)c(F)cc2c1=O  MIC (broth dilution; 24 h): 0.57 µM
CNC(=O)c1cc(Oc2ccc(NC(=O)Nc3ccc(Cl)c(C(F)(F)F)c3)cc2)ccn1  MIC (DSM30104): > 100 µM
C=C[C@]1(C)C[C@@H](OC(=O)CS[C@@H]2C[C@H]3CC[C@@H](C2)N3C)[C@]2(C)[C@H](C)CC[C@]3(CCC(=O)[C@H]32)[C@@H](C)[C@@H]1O  MIC (broth dilution; ATCC700603): 160 µM
